Assay results of several laboratories.
Each line is one published result; the experiments were not run side by side. pIC50: −log10 of the molar value.
Read-out: DPPH scavenging

COc1cc(C(CC(=O)c2ccc([N+](=O)[O-])cc2)NCCc2ccc(O)c(O)c2)ccc1O (centres unmarked) — IC50: 14.6 µg/mL
Cc1cc2nc(-c3ccccc3OCc3ccccc3)[nH]c2cc1C — pIC50 (absorbance): 5.74
O=c1oc2c(O)c(O)cc3c(=O)oc4c(O)c(O)cc1c4c23 — pIC50 (absorbance): 4.17
Cc1c(C)c2c(c(C)c1O)CCC(C)(C(=O)O)O2 (centres unmarked) — IC50 (absorbance): 7.06 µg/mL
Clc1ccc2[nH]c(-c3cccc(OCc4ccccc4)c3)nc2c1 — pIC50 (absorbance): 5.74
COc1ccc(NC(=O)Cc2c[nH]c3ccccc23)cc1 — pIC50: 5.98
COc1cc(C(CC(=O)c2ccc(C(C)(C)C)cc2)NCCc2ccc(O)c(O)c2)ccc1O (centres unmarked) — IC50: 15.6 µg/mL
COc1ccc(-c2nc3cc([N+](=O)[O-])ccc3[nH]2)cc1OCc1ccccc1 — pIC50 (absorbance): 5.59
O=C(O)c1cc(O)c(O)c(O)c1 — pIC50 (absorbance): 4.44
Cc1ccc(Cl)cc1NC(=O)Cc1c[nH]c2ccccc12 — pIC50: 5.79
CCOC(=O)c1cc(O)c(O)c(O)c1 — pIC50 (absorbance): 4.36
COc1ccc(-c2nc3cc(F)ccc3[nH]2)cc1OCc1ccccc1 — pIC50 (absorbance): 5.59
Cc1ccc(C)c(NC(=O)Cc2c[nH]c3ccccc23)c1 — pIC50: 5.75
O=C1O[C@H]([C@@H](O)CO)C(O)=C1O — pIC50: 5.30
Cc1c(C)c2c(c(C)c1O)CC[C@@](C)(CCC[C@H](C)CCC[C@H](C)CCCC(C)C)O2 — IC50 (absorbance): 11.3 µg/mL
COc1cc(C(CC(=O)c2ccc(C)cc2)NCCc2ccc(O)c(O)c2)ccc1O (centres unmarked) — IC50: 21.1 µg/mL
O=C(Cc1c[nH]c2ccccc12)Nc1ccc(Br)cc1 — pIC50: 5.99
Cc1cc(C(C)(C)C)c(O)c(C(C)(C)C)c1 — IC50: 25.2 µg/mL
Cc1ccc(NC(=O)Cc2c[nH]c3ccccc23)c(C)c1 — pIC50: 5.57
COc1cc(C=Cc2cc(-c3ccc(N(C)C)cc3)nc(O)n2)ccc1O — IC50: 32.5 µg/mL
